Measured values taken from ChEMBL document CHEMBL2346582, “Guanidino anthrathiophenediones as G-quadruplex binders: uptake, intracellular localization, and anti-Harvey-Ras gene activity in bladder cancer cells” (J Med Chem, 2013).
The source made the active and inactive calls. The calls are words filed in the database; no cut-off is given here.

Legend:
T-24 [1] = experiment: Binding affinity to HRAS G-quadruplex DNA in human T24 cells assessed as reduction in p21HRAS level at 5 uM after 72 hrs by immunoblotting analysis relative to control; format: cell-based; set-up: scale not given: the % may be the effect or the level left
Procedure, shortened: (§1)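 T24 cells treated with 5 μM ligand for 48 or 72 h. Lysates (30 μg) run on 12% SDS-PAGE and immunoblotted with monoclonal anti-HRAS and β-actin antibodies, with HRP detection. HRAS level = (p21HRAS/β-actin treated)/(p21HRAS/β-actin untreated) × 100.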

Homo sapiens [2] = organism: Homo sapiens; experiment: Thermal stabilization of human HRAS2 G-quadruplex FAM-CGGGGCGGGGCGGGGGCGGGGGCG-TAMRA DNA assessed as as change in melting temperature at 1:4 DNA:ligand ratio by FRET assay
T-24 [3] = experiment: Binding affinity to HRAS G-quadruplex DNA in human T24 cells assessed as reduction in p21HRAS level at 5 uM after 72 hrs by immunoblotting analysis relative to control
T-24 [4] = experiment: Induction of apoptosis in human T24 cells by caspase 3/7 assay; format: functional, cell-based
[5] = Binding affinity to human NRAS G-quadruplex FAM-GGGAGGGGCGGGUCUGGG-TAMRA RNA assessed as quenching of fluorescence emission by FRET titration assay
Procedure, shortened: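 RNA quadruplex, 200 nM, dual-labelled with FAM and TAMRA, in 50 mM Tris-HCl pH 7.4, 10 mM KCl. Titrated with ligand at r = 1–5 ([ligand]/[quadruplex]). The fraction of bound quadruplex was calculated from quenching of fluorescence and fitted to the Hill equation to give KD.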

T-24 (Homo sapiens) = experiment: Cellular uptake in human T24 cells after 4 hrs by FACS flow cytometric analysis in presence of dynasore; details: t24, 4 h
T-24 [6] = experiment: Binding affinity to wild type HRAS quadruplex DNA in human T24 cells assessed as reduction in gene expression at 0.5 to 5 uM treated for 24 hrs prior to transfection measured 72 hrs post transfection by dual-luciferase reporter gene assay relative to control; format: cell-based; set-up: scale not given: the % may be the effect or the level left
Procedure, shortened: (§2)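 T24 cells pretreated 24 h with ligand (0.5, 2.5, 5 μM). Then co-transfected with jet-PEI: firefly reporter (250 ng/well), either HRAS promoter wild type, HRAS promoter with 4 point mutations in the quadruplex motifs, or IL-8 promoter, plus CMV-Renilla (10 ng/well). Dual-Glo read 72 h post-transfection. Firefly/Renilla expressed as T/C × 100 relative to untreated cells.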

Homo sapiens [7] = organism: Homo sapiens; experiment: Thermal stabilization of human HRAS1 G-quadruplex FAM-TCGGGTTGCGGGCGCAGGGCACGGGCG-TAMRA DNA assessed as change in melting temperature at 1:1 DNA:ligand ratio by FRET assay
Procedure, shortened: (§3)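 FRET melting in 50 mM Tris-HCl pH 7.4 with an equimolar ligand:quadruplex ratio (r = 1). Conditions: NRAS RNA and hras-2 in 10 mM KCl; hras-1 in 100 mM KCl, with ΔTM taken from its second transition. Ramp 1 °C/min from 20 to 95 °C after 5 min equilibration. TM and ΔTM (±0.5 K) versus ligand-free quadruplex.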

Homo sapiens [8] = organism: Homo sapiens; experiment: Thermal stabilization of human HRAS2 G-quadruplex FAM-CGGGGCGGGGCGGGGGCGGGGGCG-TAMRA DNA assessed as as change in melting temperature at 1:1 DNA:ligand ratio by FRET assay; procedure, shortened: as §3
T-24 [9] = experiment: Binding affinity to HRAS quadruplex DNA mutant in human T24 cells assessed as reduction in gene expression at 0.5 to 5 uM treated for 24 hrs prior to transfection measured 72 hrs post transfection by dual-luciferase reporter gene assay relative to control; format: cell-based; procedure, shortened: as §2
[10] = Binding affinity to human HRAS2 G-quadruplex FAM-CGGGGCGGGGCGGGGGCGGGGGCG-TAMRA DNA assessed as quenching of fluorescence emission by FRET titration assay
Procedure, shortened: (§4)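 FRET titration of 200 nM oligonucleotide dual-labelled at its ends with carboxyfluorescein (donor) and tetramethylrhodamine (acceptor), in 50 mM Tris-HCl with KCl (100 mM for htelo and hras-1, 10 mM for KRAS and hras-2). Ligand binding quenches the emission, mainly the acceptor at 580 nm. The fraction of filled sites was fitted to the Hill equation to give apparent KD and the Hill coefficient.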

[11] = Binding affinity to mouse KRAS G-quadruplex FAM-GCGGGAGGGAGGGAAGGAGGGAGGGAGGGAG-TAMRA DNA assessed as quenching of fluorescence emission by FRET titration assay; procedure, shortened: as §4
Homo sapiens [12] = organism: Homo sapiens; experiment: Thermal stabilization of human NRAS G-quadruplex FAM-GGGAGGGGCGGGUCUGGG-TAMRA RNA assessed as melting temperature at 1:1 DNA:ligand ratio by FRET assay; procedure, shortened: as §3
Salmonidae = experiment: Thermal stabilization of salmon sperm duplex DNA assessed as melting temperature by FRET assay
Homo sapiens [13] = organism: Homo sapiens; experiment: Thermal stabilization of human NRAS G-quadruplex FAM-GGGAGGGGCGGGUCUGGG-TAMRA RNA assessed as change in melting temperature at 1:1 DNA:ligand ratio by FRET assay; procedure, shortened: as §3
NIH3T3 [14] = experiment: Cytotoxicity against mouse NIH/3T3 cells at 1 to 30 uM after 72 hrs by resazurin assay; format: cell-based; details: NIH3T3, 72 h
Procedure, shortened: (§5)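 Cells seeded at 3000 per well the day before treatment, grown in DMEM with 10% FBS. Ligand added at 1, 2.5, 5, 10, 20, 30 μM for 72 h. Viability measured by resazurin and expressed as % of untreated cells; mean of three independent measurements. IC50 is the concentration reducing proliferation by 50%.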

T-24 [15] = experiment: Cytotoxicity against human T24 cells expressing mutant HRAS at 1 to 30 uM after 72 hrs by resazurin assay; format: functional, cell-based; details: T-24, 72 h; procedure, shortened: as §5
NIH3T3 [16] = experiment: Cellular uptake in mouse NIH/3T3 cells at 0.5 to 10 uM after 8 hrs by flow cytometric analysis; format: ADME, cell-based; details: nih3t3, 8 h
Procedure, shortened: (§6)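 Cells plated at 5 × 10^4 per well and treated next day with ligand at […] for 8 h. Then trypsinized, resuspended in PBS and analysed by flow cytometry (488 nm excitation, FL3 680 nm, log scale), at least 10,000 cells per sample. Uptake read from intrinsic ligand red fluorescence.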

NIH3T3 [17] = experiment: Cellular uptake in mouse NIH/3T3 cells after 4 hrs by FACS flow cytometric analysis in presence of dynasore; format: ADME, cell-based; details: nih3t3, 4 h
T-24 [18] = experiment: Binding affinity to HRAS G-quadruplex DNA in human T24 cells assessed as reduction in p21HRAS level at 5 uM after 48 hrs by immunoblotting analysis; format: cell-based; procedure, shortened: as §1
T-24 [19] = experiment: Binding affinity to HRAS G-quadruplex DNA in human T24 cells assessed as reduction in p21HRAS level at 5 uM by immunoblotting analysis relative to control
HEK293 = experiment: Cellular uptake in human HEK293 cells at 0.5 to 10 uM after 8 hrs by flow cytometric analysis; format: ADME, cell-based; details: hek293, 8 h; procedure, shortened: as §6
T-24 [20] = experiment: Cellular uptake in human T24 cells at 4 degC by FACS flow cytometric analysis; format: ADME, cell-based
Procedure, shortened: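 T24 cells incubated with ligand at 4 °C or 37 °C. Intracellular ligand fluorescence measured by flow cytometry in the FL3 (680 nm) channel.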

Compound	Activity (T-24 [1]) [%]	deltaTm (Homo sapiens [2]) [K]	Activity (T-24 [3])	Activity (T-24 [4])	Kd [5] [nM]	Drug uptake (T-24 (Homo sapiens))	Activity (T-24 [6]) [%]	deltaTm (Homo sapiens [7]) [K]	deltaTm (Homo sapiens [8]) [K]	Activity (T-24 [9])	Kd [10] [nM]	Kd [11] [nM]	Tm (Homo sapiens [12]) [°C]	Activity (Salmonidae)	deltaTm (Homo sapiens [13]) [K]	IC50 (NIH3T3 [14]) [nM]	IC50 (T-24 [15]) [nM]	Drug uptake (NIH3T3 [16])	Drug uptake (NIH3T3 [17])	Activity (T-24 [18])	other results
N=C(N)NCCCNc1c2c(c(NCCNC(=N)N)c3ccsc13)C(=O)c1ccccc1C2=O	20	17	Active	inactive	120	Active	25	5	4	inactive	370	210	86	Active	9	> 30000	7900	Active			
N=C(N)NCCCNc1c2c(c(NCCCNC(=N)N)c3sccc13)C(=O)c1ccccc1C2=O	20	17		inactive	110	Active	50	5	3	inactive	230	180	88	Active	11	> 30000	19500	Active			
N=C(N)NCCNc1c2c(c(NCCNC(=N)N)c3sccc13)C(=O)c1ccccc1C2=O	20	19		inactive	380		25	5	3	inactive	270	250	82	Active	5	20000	4400	Active	Active	Active	Activity (T-24 [19]): Active; Drug uptake (HEK293): Active; Drug uptake (T-24 [20]): Active
N=C(N)NCCCCNc1c2c(c(NCCCCNC(=N)N)c3sccc13)C(=O)c1ccccc1C2=O	20	26		inactive	60	Active	50	7	7	inactive	280	270	> 90	Active	> 13	> 30000	19100	Active		Active	Activity (T-24 [19]): Active; Drug uptake (T-24 [20]): Active
N=C(N)NCCCNc1c2c(c(NCCNC(=N)N)c3sccc13)C(=O)c1ccccc1C2=O	20	12	Active	inactive	90			8	3	inactive	280	230	88	Active	11	20000	6500	Active	Active		
